Sampled rows, rich in hits. Any-hit rate of the full collection: about 2.3%.
TRPC6 activator – activators of mouse TRPC6 channel; actives 0.13% (n = 310,000); B-score at 10 µM; HEK293-TRPC6 membrane potential dye fluorescence; hits give high values;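 active = B-score of the integrated fluorescence ratio above library mean plus 3 SD, and starting fluorescence ratio within library mean plus 5 SD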;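 note: higher score means more depolarization so channel activation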
TRPC4 PAM – TRPC4 (mouse) allosteric potentiation; Q9QUQ5; HEK293 TRPC4beta/mu-opioid, DAMGO EC20, Fluo-4 Ca2+ flux; hits give high values; B-score at 10 µM; actives 0.42% (n = 310,000); AID 2227;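 active = B-score of calcium response area above 5 SD of library B-scores, with initial fluorescence ratio within 5 SD of library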
Target sequence (Q9QUQ5 whole entry, looked up): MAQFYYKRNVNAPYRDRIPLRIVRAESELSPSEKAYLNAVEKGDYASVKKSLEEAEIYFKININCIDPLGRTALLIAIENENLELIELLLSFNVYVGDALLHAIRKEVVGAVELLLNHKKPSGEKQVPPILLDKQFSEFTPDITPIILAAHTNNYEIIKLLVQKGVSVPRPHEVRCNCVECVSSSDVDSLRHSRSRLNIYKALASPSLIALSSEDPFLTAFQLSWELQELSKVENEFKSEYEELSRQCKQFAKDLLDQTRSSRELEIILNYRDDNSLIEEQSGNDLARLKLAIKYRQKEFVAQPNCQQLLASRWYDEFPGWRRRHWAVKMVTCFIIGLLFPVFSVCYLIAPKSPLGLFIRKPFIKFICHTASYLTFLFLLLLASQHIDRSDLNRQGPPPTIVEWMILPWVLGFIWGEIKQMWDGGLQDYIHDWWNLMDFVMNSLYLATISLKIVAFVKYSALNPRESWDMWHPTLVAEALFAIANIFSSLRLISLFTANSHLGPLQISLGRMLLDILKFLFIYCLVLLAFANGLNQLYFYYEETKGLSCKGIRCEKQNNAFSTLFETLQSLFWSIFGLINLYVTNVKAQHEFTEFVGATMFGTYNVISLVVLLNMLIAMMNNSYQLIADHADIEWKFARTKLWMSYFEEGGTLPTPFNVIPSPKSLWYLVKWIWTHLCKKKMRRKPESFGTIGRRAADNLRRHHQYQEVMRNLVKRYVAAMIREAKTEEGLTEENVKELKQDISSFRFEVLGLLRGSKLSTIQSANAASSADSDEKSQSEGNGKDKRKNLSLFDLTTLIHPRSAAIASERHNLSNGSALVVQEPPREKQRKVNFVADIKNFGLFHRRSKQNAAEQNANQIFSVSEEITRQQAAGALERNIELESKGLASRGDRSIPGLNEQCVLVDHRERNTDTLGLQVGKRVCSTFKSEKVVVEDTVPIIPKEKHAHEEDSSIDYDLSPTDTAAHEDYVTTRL
TRPC6 inh – mouse TRPC6 channel inhibition. B-score at 10 µM. HEK293-TRPC6, membrane potential dye, ACh-evoked depolarization; hits give low values. Q61143. actives 1.1% (n = 310,000);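 active = B-score under library mean minus 3 SD, initial fluorescence not abnormally high, positive integrated signal ratio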;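 note: B-score derived from integrated fluorescence ratio over the kinetic read; more negative B-score means stronger inhibition of depolarization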
TRPC4 agonist – TRPC4 (mouse) channel activation. Q9QUQ5. HEK293 TRPC4beta/mu-opioid, Fluo4 calcium fluorescence; hits give high values. B-score at 10 µM. actives 0.49% (n = 310,000);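 active = B-score above 5 SD of library B-scores, and initial fluorescence ratio not above library mean plus 5 SD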;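 note: positive B-score marks a calcium rise read as TRPC4 activation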
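Test system: HEK293 cells stably co-expressing mouse TRPC4beta and mu-opioid receptor | Schedule: Fluo4 dye loading 45 min at room temperature, 110 s recording | Measured by: Kinetic Fluo4 calcium fluorescence, 5 s baseline at 1 Hz | Evaluation: B score of integrated ratio | Controls: Buffer (low) and maximal DAMGO (high)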
TRPC4 block – blocks the mouse TRPC4 cation channel; Q9QUQ5; HEK293 TRPC4beta/mu-opioid, DAMGO-evoked Fluo4 calcium flux; hits give low values; B-score at 10 µM; actives 0.39% (n = 300,000); AID 2247;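 active = B-score over 3 SD under the library average, no early fluorescence shift, positive overall ratio signal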
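Assay system: TRPC4beta/mu-opioid receptor HEK293 cell line; compound dosing: single concentration per test compound; detection: Fluo4 Ca2+ flux fluorescence; evaluation: per-well B score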
TRPC4 sel inh 2 – mouse TRPC4 off-target activity of TRPC6 inhibitors, second screen. shares compounds with TRPC6 inh. HEK293 TRPC4/MOR, membrane potential dye fluorescence; channel activated by saturating DAMGO dose. inhibition, % at 10 µM. actives 42% (n = 920). AID 2776;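 active = compounds whose fluorescence signal differed from control wells by over 3 SD, either direction, in both duplicate plates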
TRPC4 spec – tests whether TRPC6 inhibitors also affect mouse TRPC4 | shares compounds with TRPC6 inh | HEK293 TRPC4/mu-opioid, membrane potential fluorescence | activity change, negative = inhibition, % at 10 µM | actives 61% (n = 920);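 active = rise or fall in signal beyond 3 SD of buffer-only wells in both replicate plates, either sign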;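 note: integrated kinetic ratio of fluorescence range over baseline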
HEK293 MPD ctr 2-1 – parental HEK293 nonspecific activity of TRPC6 inhibitors, second screen. shares compounds with TRPC6 inh. parental HEK293 membrane potential dye fluorescence; maximal acetylcholine challenge after compound addition. signal change vs control, % at 10 µM. actives 31% (n = 920);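 active = membrane potential signal moving either way by over 3 SD of the maximum-effect control, in both duplicate plates, meaning non-specific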
HEK293 MPD ctr-1 – counter-screen for TRPC6 inhibitors: effect in parental HEK293 cells | actives 60% (n = 920) | membrane potential signal change, % at 10 µM | shares compounds with TRPC6 inh | parental HEK293 membrane potential dye fluorescence;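 active = membrane potential signal shifting up or down by more than 3 SD of buffer-only wells, on both duplicate plates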
HEK293 MPD ctr-2 – counter-screen for TRPC6 modulators: effect in parental HEK293 cells; membrane potential signal change, % at 10 µM; actives 51% (n = 2,400); AID 488924; membrane potential dye fluorescence; shares compounds with TRPC6 inh;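 active = membrane potential signal moves up or down beyond 5 SD from buffer-only wells, on both duplicate plates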
HEK293 MPD ctr 2-2 – second check of TRPC6 modulator effects in parental HEK293 cells | shares compounds with TRPC6 inh | membrane potential dye fluorescence; after compound, maximal acetylcholine stimulation | inhibition, % at 10 µM | actives 14% (n = 2,400) | AID 488926;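 active = membrane potential signal drops by more than 5 SD from the mean control signal, in both duplicate plates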
TRPC4/MOR mod – selectivity of TRPC6 modulators against mouse TRPC4. shares compounds with TRPC6 inh. HEK293 TRPC4/mu-opioid, membrane potential fluorescence. percent change from control (negative = decrease, positive = increase), % at 10 µM. actives 69% (n = 2,400). AID 488927;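 active = membrane potential signal moved up or down beyond 5 SD of buffer control wells, in both duplicate plates, actives on both sides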
TRPC4 ctr inh 2 – mouse TRPC4 off-target activity of TRPC6 modulators, second screen; shares compounds with TRPC6 inh; HEK293 TRPC4/mu-opioid, membrane potential dye fluorescence; stimulated with maximal-effect DAMGO; inhibition, % at 10 µM; actives 55% (n = 2,400); AID 488928;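 active = drop in membrane potential signal beyond 5 SD of the control wells in both duplicate plates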;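 note: TRPC4 counter screen for TRPC6 hits run under conditions tuned for TRPC6 not TRPC4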
TRPC6 block conf – mouse TRPC6 inhibitor confirmation | HEK293-TRPC6, membrane potential dye, ACh-evoked depolarization | inhibition, % at 10 µM | AID 488960 | actives 43% (n = 3,300) | shares compounds with TRPC6 inh;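 active = fluorescence ratio falls more than 5 SD below the full-stimulation control mean, in both duplicate runs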;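 note: integrated fluorescence ratio of peak minus minimum over baseline after agonist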
TRPC6 act conf – mouse TRPC6 activator confirmation; shares compounds with TRPC6 inh; HEK293-TRPC6 membrane potential dye fluorescence, FDSS; activation, % at 10 µM; actives 11% (n = 2,800);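 active = ratio signal rise beyond 5 SD above unstimulated control wells' mean, seen in both duplicate runs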
Of the large screens only hits and unclear results are named; the others gave an inactive call (follow-up assays come after a bar, where shown).

CCOc1ccc(NC(=O)CSc2nc3ccsc3c(=O)n2CCC(=O)O)cc1	none
CCOCCCNC(=S)N1CCCN(c2nc3cc(C)ccc3cc2C#N)CC1	TRPC6 inh -10.1 | TRPC4 sel inh 2 inactive | TRPC4 spec inactive | HEK293 MPD ctr 2-1 inactive | HEK293 MPD ctr-1 inactive | TRPC6 block conf 74.7%
O=[N+]([O-])c1ccc(NC2CCN(Cc3ccccc3)CC2)c([N+](=O)[O-])c1	TRPC6 inh -6.71 | HEK293 MPD ctr-2 -90.0% | HEK293 MPD ctr 2-2 inactive | TRPC4/MOR mod -17.0% | TRPC4 ctr inh 2 52.5% | TRPC6 block conf inactive | TRPC6 act conf inactive
COc1ccc(-n2cnnc2SCC(=O)N(C)c2ccccc2)cc1	none
CCNC(=O)COC(=O)C1CCN(S(=O)(=O)c2ccc3c(c2)OCCO3)CC1	none
COc1ccc(C2=CSC3=NCCN23)cc1Cl	none
CCCc1cc(NCCCN(C)C)n2c(nc3ccccc32)c1C#N	TRPC6 inh -6.78 | TRPC4 sel inh 2 62.0% | TRPC4 spec -36.0% | HEK293 MPD ctr 2-1 42.5% | HEK293 MPD ctr-1 -454.0% | TRPC6 block conf 63.3% | TRPC6 act conf inactive
N=c1n(Cc2ccccc2)c2ccccc2n1CC(O)COc1ccccc1 (stereo not given)	TRPC6 inh -9.9, TRPC4 agonist 56 | TRPC4 sel inh 2 -6.5% | TRPC4 spec 56% | HEK293 MPD ctr 2-1 inactive | HEK293 MPD ctr-1 14% | TRPC6 block conf 63%
CCCCN(C(=S)SC)C1CCS(=O)(=O)C1 (stereo not given)	none
CN(C)CCC(=O)N1c2ccccc2Sc2ccc(Cl)cc21	TRPC6 inh -8.47 | TRPC4 sel inh 2 inactive | TRPC4 spec 4.2% | HEK293 MPD ctr 2-1 inactive | HEK293 MPD ctr-1 7.7% | TRPC6 block conf 58.5%
Cc1ccc(C23CC4CC(CC(CN)(C4)C2)C3)cc1	TRPC6 inh -7.52 | TRPC4 sel inh 2 42.0% | TRPC4 spec -11.3% | HEK293 MPD ctr 2-1 inactive | HEK293 MPD ctr-1 -176.5% | TRPC6 block conf inactive | TRPC6 act conf inactive
CCn1c2c(c(=N)c3c1CCC3)CCCC2	TRPC6 inh -5.3 | HEK293 MPD ctr-2 -284% | HEK293 MPD ctr 2-2 inactive | TRPC4/MOR mod -48% | TRPC4 ctr inh 2 31% | TRPC6 block conf inactive | TRPC6 act conf inactive
OC(CCN1CCCC1)(c1ccccc1)C1CCCCC1 (stereo not given)	TRPC6 inh -8.15 | TRPC4 sel inh 2 inactive | TRPC4 spec 24.2% | HEK293 MPD ctr 2-1 -14.0% | HEK293 MPD ctr-1 15.3% | TRPC6 block conf 79.1%
COC(=O)C1=C(C)N(C2CCCCC2)C(=O)/C1=C\c1cccs1	none
COc1cccc(OC)c1C(=O)NC(C)C12CC3CC(CC(C3)C1)C2 (stereo not given)	none
CN(C)CCNc1c2c(nc3ccccc13)CCC2	TRPC6 inh -9.1 | HEK293 MPD ctr-2 -202% | HEK293 MPD ctr 2-2 110% | TRPC4/MOR mod -36% | TRPC4 ctr inh 2 77% | TRPC6 block conf 74% | TRPC6 act conf inactive
COc1cc(Br)c(C2C(C#N)=C(N)Oc3n[nH]c(-c4cccnc4)c32)cc1OC (stereo not given)	none
CCOCCCNC(=O)c1ccc2c(=O)n(CCCOCC)c(=S)[nH]c2c1	none
COc1ccccc1CCNC(=O)C(=O)c1cn(CC(=O)N2CCOCC2)c2ccccc12	none
COc1ccccc1N1CCN(C2CCCN(Cc3ccc(Cl)cc3)C2)CC1 (stereo not given)	none
Cc1ccc(OC(C)C(=O)N/N=C/c2ccccn2)cc1 (stereo not given)	none
COc1cc(CN(C2CCCCC2C)S(=O)(=O)c2ccc(S(=O)(=O)NC3CC3)cc2)cc(OC)c1OC (stereo not given)	none
COc1ccccc1/C=C/CN1CCC(n2nccc2NC(=O)CCc2ccccc2)CC1	none
CCCC(=O)Nc1cccc2c1CCCC2	none
CCC(C)(C)c1nnc(NC(=O)CCC2CCCCC2)s1	none
NCC12CC3CC(C1)CC(c1ccc(Br)cc1)(C3)C2	TRPC6 inh -8.56 | TRPC4 sel inh 2 43.5% | TRPC4 spec -10.2% | HEK293 MPD ctr 2-1 inactive | HEK293 MPD ctr-1 -178.5% | TRPC6 block conf 62.4% | TRPC6 act conf inactive
NCC12CC3CC(C1)CC(c1ccc(Cl)cc1)(C3)C2	TRPC6 inh -7.1, TRPC4 agonist 61 | TRPC4 sel inh 2 31% | TRPC4 spec inactive | HEK293 MPD ctr 2-1 inactive | HEK293 MPD ctr-1 -136% | TRPC6 block conf 72% | TRPC6 act conf inactive
CC(=O)c1ccc(Nc2cc(C)nc3ccccc23)cc1	TRPC6 inh -6.9 | HEK293 MPD ctr-2 102% | HEK293 MPD ctr 2-2 144% | TRPC4/MOR mod inactive | TRPC4 ctr inh 2 63% | TRPC6 block conf 84% | TRPC6 act conf inactive
Nc1nc(N)c(N=O)c(OCC2CCCCC2)n1	none
Cc1ccc(-n2c(SCC(N)=O)nnc2-c2ccc(S(=O)(=O)N3CCCCC3)cc2)c(C)c1	TRPC6 inh -6 | HEK293 MPD ctr-2 inactive | HEK293 MPD ctr 2-2 inactive | TRPC4/MOR mod 40% | TRPC4 ctr inh 2 inactive | TRPC6 block conf 41% | TRPC6 act conf inactive
COc1ccccc1CCNC(=O)C(=O)NCC1OCCN1S(=O)(=O)c1ccc([N+](=O)[O-])cc1 (stereo not given)	none
CN1CCN(c2ccc(Cl)cc2NC(=O)C2COc3ccccc3O2)CC1 (stereo not given)	none

Screening data as filed in PubChem.
